Source: article PMC12412049 (Journal of controlled release : official journal of the …, 2025)

What was measured:
U87MG cells [1] = test: Intracellular GSH content measurement; type: cell-based, human; conditions: 24 h co-incubation
Outline: (§1)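 U87MG cells were seeded at 2 × 10^5 cells/well and grown 24 h at 37°C. They were then exposed 24 h in serum-free medium to PBS or to unlabeled or 64Cu-labeled peptide conjugate at 0, 25, 50 or 100 μM. Cells were PBS-washed, trypsinized, pelleted at 3000 rpm for 3 min and washed. Intracellular GSH (GSH/GSSG) and ROS were read with commercial kits. Values are mean ± SD.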

U87MG cells [2] = test: Intracellular ROS level assay; type: cell-based, human; conditions: 24 h co-incubation
Outline: as §1

MCF-7 tumor [3] = system: MCF-7 tumor; parameters: species or system mice; conditions: mouse, in vivo, 72 h
U87MG tumor [4] = test: Tumor section staining; type: in vivo, mice; conditions: tumor sections
MCF-7 tumor [5] = system: MCF-7 tumor; parameters: species or system mice; conditions: mouse, in vivo
U87MG cells [6] = test: In vitro uptake in U87MG cells; type: cell-based, human; conditions: for Uptake percentage dose (%AD), total / Uptake %AD, intracellular: mean ± SD; for Uptake %AD, intracellular: internalized fraction (1 M NaOH lysis); for Share of radioactivity internalized by cells: after co-incubation 4 h
U87MG tumor [7] = test: In vivo radiotherapy in U87MG tumor-bearing mice; conditions: for Median survival: U87MG glioma-bearing mice; for Median survival / Tumor weight at the end of the treatment / Tumor volume: 66.6 MBq; for Tumor weight at the end of the treatment / Tumor volume: U87MG tumor-bearing mice, mean ± SD; for Tumor weight at the end of the treatment: 20 days post-treatment, n = 5/group
U87MG tumor [8] = test: PET imaging in U87MG tumor-bearing mice; conditions: mouse, in vivo; for Tumor uptake (PET ROI analysis): iv, 7.4 MBq
U87MG tumor [9] = test: Biodistribution study in U87MG tumor-bearing mice; conditions: mouse, in vivo
U87MG cells [10] = test: CCK-8 cell viability of U87MG cells with radiolabeled compounds; conditions: 0.1 and 0.2 MBq
[11] = TEM morphology of self-assembled peptide; type: physicochemical
Outline: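 Peptide was dissolved in water above its CMC, with or without 1 mM GSH added to mimic intracellular reducing conditions. Samples were incubated 10 min, applied to copper grids and air-dried overnight. Particle morphology and size were imaged by TEM, with size given as mean ± SD.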

[12] = DLS hydrodynamic diameter and zeta potential; type: physicochemical; conditions: mean ± SD
Critical micelle = type: physicochemical; conditions: pyrene fluorescent probe, tangent method; DP1R 0.1-100 μM, each with 1 mM GSH
[13] = normalized to stained control (set as 1.0), mean ± SD
[14] = 0.05 MBq, 4 h, 37°C, gamma counter

## [^64Cu]Cu-DOTA-PEP1-c(RGDyK) (head to tail) [[^64Cu]Cu-DP1R]
U87MG cells [1]
  Effect on intracellular GSH (in words): effectively reduce intracellular GSH
U87MG cells [2]
  Effect on intracellular ROS level (in words): enhance the ROS level
MCF-7 tumor [3]
  Tumor uptake (biodistribution): 0.47 ± 0.10 %ID/g
U87MG tumor [4]
  Apoptotic induction (TUNEL) vs PBS group: 101.6 fold
U87MG tumor [4]; IHC, normalized to stained control (set as 1.0), mean ± SD
  Ki-67 relative expression (proliferative activity): 1.35 ± 0.17
U87MG tumor [4]; [13]
  ROS relative fluorescence intensity: 7.87 ± 0.70
  TUNEL relative fluorescence intensity (apoptosis): 140.21 ± 24.88
  γ-H2AX relative fluorescence intensity (DNA damage): 59.3 ± 11.49
U87MG tumor [4]; vs PBS group
  Decrease in Ki-67 index: 3.1 fold
MCF-7 tumor [5]
  Tumor uptake in MCF-7 subcutaneous tumor model (in words): no significant tumor uptake
U87MG cells [6]; 0.05 MBq, 4 h
  Uptake %AD relative to the [^64Cu]Cu-DR group: 5.83 times
  Uptake %AD, intracellular: 8.27 ± 0.44 %AD
U87MG cells [6]; [14]
  Uptake percentage dose (%AD), total: 9.09 ± 0.48 %AD
U87MG cells [6]; 0.05 MBq
  Share of radioactivity internalized by cells: 90.98%
U87MG cells [6]; 0.1 MBq, 4 h
  Uptake percentage dose (%AD), total: 7.50 ± 0.32 %AD
U87MG tumor [7]
  Median survival: 36 days
  Tumor weight at the end of the treatment: 0.25 ± 0.03 g
U87MG tumor [7]; twenty days after injection
  Tumor volume: 122.20 ± 19.92 mm^3
  Tumor volume of PBS group relative to treated group: 12.1 times
  Tumor volume of [^64Cu]Cu-DR group relative to [^64Cu]Cu-DP1R group: 3.33 times
U87MG tumor [8]
  Retention index (RI): 21.90% (± 41.29%)
  Tumor retention vs. control via PET imaging: 2 fold
U87MG tumor [8]; 4 h
  Tumor uptake (PET ROI analysis): 6.90 ± 0.98 %ID/g
U87MG tumor [8]; 72 h
  Tumor uptake (PET ROI analysis): 6.20 ± 1.61 %ID/g
U87MG tumor [9]; 72 h
  Blood pool uptake (biodistribution): 1.01± 0.5 %ID/g
  Kidneys uptake (biodistribution): 1.43 ± 0.09 %ID/g
  Tumor uptake (biodistribution): 7.79 ± 1.08 %ID/g

## [Cl][64Cu][Cl] [[^64Cu]CuCl2, reference compound]
U87MG cells [10]
  Cytotoxicity against tumor cells (in words): Neither 0.1 MBq nor 0.2 MBq free [^64Cu]CuCl2 demonstrated notable cytotoxicity
U87MG cells [6]; 0.05-1 MBq, 4 h
  Uptake by U87MG cells (in words): Negligible uptake
U87MG tumor [7]
  Median survival: 20 days
  Tumor weight at the end of the treatment: 2.36 ± 0.35 g

## DOTA-PEP1-c(RGDyK) (head to tail) [DP1R]
U87MG cells [1]; 25 μM
  Reduction of intracellular GSH levels: 17%
U87MG cells [1]; 100 μM
  Reduction of intracellular GSH levels: exceeding 52%
[11]; absence of GSH incubation
  Nanostructure formation under TEM: no nanostructure formation was observed
[11]; in water above the CMC, 1 mM GSH, 10 min incubation, mean ± SD
  Average diameter of micelle-like structures under TEM: approximately 27.55 ± 6.43 nm
[12]; DLS in PBS, after incubation with GSH
  Hydrodynamic diameter: 284.28 ± 27.99 nm
[12]; after incubation with GSH
  Zeta potential: −36.43 ± 1.89 mV
[12]; before incubation with GSH
  Zeta potential: 3.65 ± 0.49 mV
Critical micelle
  Critical micelle concentration (CMC): 13.962 µM

## [^64Cu]Cu-DOTA-PEP2-c(RGDyK) (head to tail) [[^64Cu]Cu-DP2R]
U87MG tumor [8]; 4 h
  Tumor uptake (PET ROI analysis): 5.53 ± 0.36 %ID/g
U87MG tumor [8]; 72 h
  Tumor uptake (PET ROI analysis): 2.93 ± 0.36 %ID/g
U87MG tumor [9]
  Lower 72h tumor retention relative to DP1R probe: 58%
U87MG tumor [9]; 72 h
  Tumor uptake (biodistribution): 3.28 ± 0.45 %ID/g

## [^64Cu]Cu-DOTA-c(RGDyK) [[^64Cu]Cu-DR]
U87MG cells [6]; [14]
  Uptake percentage dose (%AD), total: 1.56 ± 0.78 %AD
U87MG cells [6]; 0.05 MBq, 4 h
  Uptake %AD, intracellular: 0.10 ± 0.02 %AD
U87MG cells [6]; 0.05 MBq
  Share of radioactivity internalized by cells: 87.82%
U87MG tumor [7]
  Median survival: 26 days
  Tumor weight at the end of the treatment: 0.87 ± 0.03 g
U87MG tumor [7]; twenty days after injection
  Tumor volume: 407.00 ± 66.34 mm^3
